According to ChEMBL document CHEMBL2157972, “Selenophene-containing inhibitors of type IIA bacterial topoisomerases” (J Med Chem, 2011):
In brackets after ≈: the same amount, converted by molar mass.

Key:
Staphylococcus aureus [1] = assay: Antibacterial activity against methicillin-resistant Staphylococcus aureus ATCC 700699; assay type: functional
Procedure, shortened: (§1)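 Read-out is the minimum inhibitory concentration (MIC), reported in μg/mL, from standard antimicrobial susceptibility testing.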

DNA gyrase = DNA gyrase (Staphylococcus aureus, UniProt P0A0K8+P20831); assay: Inhibition of Staphylococcus aureus DNA gyrase by supercoiling assay; assay type: protein-complex assay
[2] = Cytotoxicity against human Hep2 cell line after 72 hrs; assay type: cell-based; conditions: HEp-2 cells
Procedure, shortened: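 Human laryngeal epidermoid carcinoma Hep2 cells were exposed for 72 h.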

Staphylococcus aureus [3] = assay: Antibacterial activity against methicillin-sensitive Staphylococcus aureus ATCC 29213; assay type: functional; procedure, shortened: as §1
Staphylococcus aureus [4] = assay: Antibacterial activity against fluoroquinolone resistant Staphylococcus aureus 3-FQR3M ATCC 700699 expressing GyrA Ser84Leu mutant and Glu409Lys mutant and GrlA Ser80Phe mutant; assay type: functional; procedure, shortened: as §1
[5] = Inhibition of Staphylococcus aureus topoisomerase 4 by decatenation assay
Procedure, shortened: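 Enzyme activity was measured by topoisomerase IV decatenation using S. aureus enzyme. Inhibition is reported as a concentration in μM.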

Staphylococcus aureus [6] = assay: Antibacterial activity against fluoroquinolone resistant Staphylococcus aureus 4-FQR3M BSA643 expressing GyrA Ser84Leu mutant and GrlA Ser80Tyr and Glu84Gly mutant; assay type: functional; procedure, shortened: as §1
Staphylococcus aureus [7] = assay: Antibacterial activity against fluoroquinolone resistant Staphylococcus aureus 1-FQR2M BK2384 expressing GyrA Ser84Leu mutant and GrlA Ser80Phe mutant; assay type: functional; procedure, shortened: as §1
Staphylococcus aureus [8] = assay: Antibacterial activity against fluoroquinolone resistant Staphylococcus aureus 5-FQR4M BSA678 expressing GyrA Ser84Leu and Ser85Pro mutant and GrlA Ser80Phe and Glu84Lys mutant; assay type: functional; procedure, shortened: as §1
Staphylococcus aureus [9] = assay: Antibacterial activity against fluoroquinolone resistant Staphylococcus aureus 2-FQR2M NY2746 expressing GyrA Ser84Leu mutant and GrlA Ser80Phe mutant; assay type: functional; procedure, shortened: as §1
[10] = Cytotoxicity against […] CHO cell line after 72 hrs; assay type: cell-based, Cricetulus griseus; conditions: chinese hamster, CHO cells
[11] = Cytotoxicity against human HeLa cell line after 72 hrs; assay type: cell-based; conditions: HeLa cells
[12] = Cytotoxicity against human HepG2 cell line after 72 hrs; assay type: cell-based; conditions: HepG2 cells
[13] = biological target: T1, Voltage-gated inwardly rectifying potassium channel KCNH2 (Homo sapiens, UniProt Q12809); assay: Inhibition of human ERG expressed in mammalian cells by patch clamp method; assay type: cell-based
hERG (KCNH2) = hERG (KCNH2) (Homo sapiens, UniProt Q12809); assay: Inhibition of human ERG expressed in mammalian cells at 10 uM by patch clamp method; assay type: cell-based; conditions: mammalian cells that express hERG
Staphylococcus aureus [14] = assay: Antimicrobial activity against fluoroquinolone sensitive Staphylococcus aureus; assay type: functional
Procedure, shortened: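 Standard susceptibility testing. The read-out is the minimum inhibitory concentration, reported in μg/mL.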

Staphylococcus aureus [15] = assay: Antimicrobial activity against fluoroquinolone resistant Staphylococcus aureus; assay type: functional; procedure, shortened: as §1
[16] = biological target: T1, Voltage-gated inwardly rectifying potassium channel KCNH2

Structure (SMILES): COC(=O)[C@H]1CN(CCS(=O)(=O)c2ccc[se]2)CC[C@H]1CCC(=O)c1ccnc2ccc(OC)cc12
- MIC (Staphylococcus aureus [1]): > 32 µg/mL

Structure (SMILES): COC(=O)[C@H]1CN(CCSc2cccs2)CC[C@H]1CCC(=O)c1ccnc2ccc(OC)cc12
- MIC (Staphylococcus aureus [1]): > 32 µg/mL

Structure (SMILES): COc1ccc2nccc([C@@H](O)CC[C@@H]3CCN(CCSc4ccc(C(F)F)[se]4)C[C@@H]3C(=O)O)c2c1 (mixture of isomers)
- IC50 (DNA gyrase): 21.2 µM
- MIC (Staphylococcus aureus [1]): 16 µg/mL
- CC50 at 72 h [2]: 39 µM
- MIC (Staphylococcus aureus [3]): 32 µg/mL

Structure (SMILES): COc1ccc2nccc(C(O)CC[C@@H]3CCN(CCSc4ccc(C(=O)O)[se]4)C[C@@H]3C(=O)O)c2c1 (mixture of isomers)
- IC50 (DNA gyrase): > 100 µM
- MIC (Staphylococcus aureus [1]): > 64 µg/mL
- CC50 at 72 h [2]: > 100 µM
- MIC (Staphylococcus aureus [3]): > 64 µg/mL

Structure (SMILES): COc1c(N2C[C@@H]3CCCN[C@@H]3C2)c(F)cc2c(=O)c(C(=O)O)cn(C3CC3)c12 [MOXIFLOXACIN]
- MIC (Staphylococcus aureus [4]): 4 µg/mL (≈ 9.96 µM)
- IC50 [5]: 1 µM
- MIC (Staphylococcus aureus [1]): 4 µg/mL (≈ 9.96 µM)
- MIC (Staphylococcus aureus [6]): 16 µg/mL (≈ 39.9 µM)
- CC50 at 72 h [2]: > 100 µM
- MIC (Staphylococcus aureus [7]): 1 µg/mL (≈ 2.49 µM)
- MIC (Staphylococcus aureus [8]): > 64 µg/mL
- MIC (Staphylococcus aureus [3]): 0.06 µg/mL (≈ 0.149 µM)
- MIC (Staphylococcus aureus [9]): 8 µg/mL (≈ 19.9 µM)

Structure (SMILES): COc1ccc2nccc([C@H](O)CC[C@@H]3CCN(CCSc4cccs4)C[C@@H]3C(=O)O)c2c1 (mixture of isomers)
- MIC (Staphylococcus aureus [4]): 0.5 µg/mL
- CC50 at 72 h [10]: > 100 µM
- IC50 (DNA gyrase): 3.3 µM
- IC50 [5]: 23 µM
- MIC (Staphylococcus aureus [1]): 0.5 µg/mL
- CC50 at 72 h [11]: > 100 µM
- MIC (Staphylococcus aureus [6]): 1 µg/mL
- CC50 at 72 h [12]: > 100 µM
- CC50 at 72 h [2]: > 100 µM
- MIC (Staphylococcus aureus [7]): 1 µg/mL
- MIC (Staphylococcus aureus [8]): 4 µg/mL
- MIC (Staphylococcus aureus [3]): 1 µg/mL
- MIC (Staphylococcus aureus [9]): 1 µg/mL

Structure (SMILES): COC(=O)[C@H]1CN(CCSc2ccco2)CC[C@H]1CCC(=O)c1ccnc2ccc(OC)cc12
- MIC (Staphylococcus aureus [1]): > 32 µg/mL

Structure (SMILES): COc1ccc2nccc([C@@H](O)CC[C@@H]3CCN(CCSc4ccc[se]4)C[C@@H]3C(=O)O)c2c1 (mixture of isomers)
- MIC (Staphylococcus aureus [4]): 0.25 µg/mL
- CC50 at 72 h [10]: > 100 µM
- IC50 (DNA gyrase): 0.4 µM
- IC50 [5]: 64 µM
- MIC (Staphylococcus aureus [1]): 0.25 µg/mL
- CC50 at 72 h [11]: > 100 µM
- MIC (Staphylococcus aureus [6]): 0.5 µg/mL
- CC50 at 72 h [12]: > 100 µM
- CC50 at 72 h [2]: > 100 µM
- MIC (Staphylococcus aureus [7]): 0.25 µg/mL
- MIC (Staphylococcus aureus [8]): 1 µg/mL
- MIC (Staphylococcus aureus [3]): 0.25 µg/mL
- MIC (Staphylococcus aureus [9]): 0.5 µg/mL

Structure (SMILES): COc1ccc2nccc([C@@H](O)CC[C@@H]3CCN(CCS(=O)(=O)c4ccc[se]4)C[C@@H]3C(=O)O)c2c1 (mixture of isomers)
- IC50 (DNA gyrase): > 100 µM
- MIC (Staphylococcus aureus [1]): > 64 µg/mL
- CC50 at 72 h [2]: > 100 µM
- MIC (Staphylococcus aureus [3]): > 64 µg/mL

Structure (SMILES): COc1ccc2nccc([C@@H](O)CC[C@@H]3CCN(CCSc4ccco4)C[C@@H]3C(=O)O)c2c1 (mixture of isomers)
- MIC (Staphylococcus aureus [4]): 2 µg/mL
- CC50 at 72 h [10]: > 100 µM
- IC50 (DNA gyrase): 4.7 µM
- IC50 [13]: < 30 µM
- IC50 [5]: > 100 µM
- MIC (Staphylococcus aureus [1]): 2 µg/mL
- CC50 at 72 h [11]: > 100 µM
- MIC (Staphylococcus aureus [6]): 4 µg/mL
- CC50 at 72 h [12]: > 100 µM
- CC50 at 72 h [2]: > 100 µM
- inhibition at 10 µM (hERG (KCNH2)): 27%
- MIC (Staphylococcus aureus [7]): 4 µg/mL
- MIC (Staphylococcus aureus [8]): 8 µg/mL
- MIC (Staphylococcus aureus [3]): 2 µg/mL
- MIC (Staphylococcus aureus [9]): 2 µg/mL

Structure (SMILES): COC(=O)[C@H]1CN(CCSc2ccc(C#N)[se]2)CC[C@H]1CCC(=O)c1ccnc2ccc(OC)cc12
- MIC (Staphylococcus aureus [1]): > 32 µg/mL

Structure (SMILES): COc1ccc2ncc(F)c([C@@H](O)CC[C@@H]3CCN(CCSc4cccs4)C[C@@H]3C(=O)O)c2c1
- MIC90 (Staphylococcus aureus [14]): 1 µg/mL (≈ 1.98 µM)
- MIC90 (Staphylococcus aureus [15]): 0.5 µg/mL (≈ 0.991 µM)
- IC50 [16]: 124 µM

Structure (SMILES): COC(=O)[C@H]1CN(CCC(=O)N2CCCCC2)CC[C@H]1CCC(=O)c1ccnc2ccc(OC)cc12
- MIC (Staphylococcus aureus [1]): > 32 µg/mL

Structure (SMILES): COC(=O)[C@H]1CN(CCSc2ccc[se]2)CC[C@H]1CCC(=O)c1ccnc2ccc(OC)cc12
- MIC (Staphylococcus aureus [1]): > 32 µg/mL

Structure (SMILES): COc1ccc2nccc([C@H](O)CC[C@@H]3CCN(CCSc4ccc(C#N)[se]4)C[C@@H]3C(=O)O)c2c1 (mixture of isomers)
- MIC (Staphylococcus aureus [1]): > 64 µg/mL
- CC50 at 72 h [2]: 65 µM
- MIC (Staphylococcus aureus [3]): > 64 µg/mL
